Values after ≈ are worked out from the molar mass of the structure shown.
Columns and labels:
[1] = system: Klebsiella pneumoniae; experiment: Antibacterial activity against Klebsiella pneumoniae ATCC 700603 assessed as growth inhibition incubated for 18 hrs by resazurin dye based assay; assay type: functional
In short: (§1)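 Overnight cultures were diluted 40-fold in MHB and grown 1.5–2 h at 37 °C to mid-log phase. Cells were added at 5×10^5 CFU/mL final to two-fold compound dilutions (0.008–32 μg/mL final), in duplicate, for 18 h at 37 °C. Resazurin (0.001% final) was added for 2 h and MIC read by eye. Means, n = 2.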

[2] = system: Candida albicans; experiment: Antifungal activity against Candida albicans ATCC 90028 assessed as growth inhibition incubated for 36 hrs by resazurin dye based assay; assay type: functional; settings: ATCC 90028, 36 h
In short: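 Yeast was grown 3 days on YPD agar at 30 °C. Colonies were suspended and diluted in YNB broth to 2.5×10^3 CFU/mL, then added to two-fold compound dilutions (0.008–32 μg/mL final), in duplicate. Plates stood 36 h at 35 °C without shaking. Means, n = 2.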

[3] = system: L6; experiment: Cytotoxicity against rat L6 cells measured after 72 hrs by alamar blue assay; assay type: cell-based; settings: L6, 72 h
In short: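 Rat L6 myoblasts, 4×10^4/well in RPMI 1640 with L-glutamine and 10% FBS, received seven 3-fold dilutions (90 to 0.123 μg/mL) for 72 h. Alamar Blue was added for 2 h and fluorescence read at ex 536/em 588 nm. Podophyllotoxin served as reference. Means, n = 2.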

[4] = system: Staphylococcus intermedius; experiment: Antibacterial activity against Staphylococcus intermedius 1051997 assessed as growth inhibition incubated for 18 hrs by broth dilution method; assay type: functional; settings: Staphylococcus intermedius, 1051997, 18 h
In short: (§2)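 Broth microdilution following CA-SFM recommendations. Inoculum was 10^5 CFU in Mueller-Hinton broth with two-fold serial drug dilutions. Plates were incubated 18 h at 37 °C. MIC was the lowest concentration giving complete inhibition of visible growth. Values are means, n = 3.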

[5] = system: Pseudomonas aeruginosa; experiment: Potentiation of doxycycline-induced antibacterial activity against Pseudomonas aeruginosa ATCC 27853 assessed as concentration required to restore 2 ug/ml doxycycline activity measured after 18 hrs; assay type: functional
In short: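 Inoculum was 5×10^5 CFU in MHB with two-fold serial dilutions of adjuvant plus fixed doxycycline at 2 μg/mL. […] Repeated independently in triplicate.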

[6] = system: Acinetobacter baumannii; experiment: Antibacterial activity against Acinetobacter baumannii ATCC 19606 assessed as growth inhibition incubated for 18 hrs by resazurin dye based assay; assay type: functional; settings: ATCC 19606 = CIP 70.34 = JCM 6841, 18 h; in short: as §1
[7] = Hemolytic activity against Sprague-Dawley rat RBC assessed as release of hemoglobin at 50 uM incubated for 1 hr relative to control; assay type: ADME, cell-based, Erythrocyte; settings: red blood cells (erythrocytes), read-out: Activity
In short: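 Fresh Sprague-Dawley rat erythrocytes were washed in saline and resuspended at 2% v/v. Cells were incubated with compound in DMSO/PBS for 1 h at 37 °C, then centrifuged at 200 g, and supernatant absorbance read at 540 nm. Results were normalised to DMSO/PBS (0%) and 0.1% Triton X-100 (100%). Single-point testing used 50 μM; HC50 came from 10-point curves. Means of three experiments.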

[8] = system: Escherichia coli; experiment: Antibacterial activity against Escherichia coli ATCC 25922 assessed as growth inhibition incubated for 18 hrs by broth dilution method; assay type: functional; in short: as §2
[9] = system: Pseudomonas aeruginosa; experiment: Antibacterial activity against Pseudomonas aeruginosa ATCC 27853 assessed as growth inhibition incubated for 18 hrs by broth dilution method; assay type: functional; in short: as §2
[10] = system: Cryptococcus neoformans; experiment: Antifungal activity against Cryptococcus neoformans ATCC 208821 assessed as growth inhibition incubated for 36 hrs by resazurin dye based assay; assay type: functional; settings: ATCC 208821, 36 h
In short: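 Cryptococcus was grown 3 days on YPD agar at 30 °C, suspended, and diluted in YNB broth to 2.5×10^3 CFU/mL. Cells were exposed to 0.008–32 μg/mL compound (final), in duplicate, for 36 h at 35 °C without shaking. Resazurin (0.006% final) was added for a further 3 h. MIC was read from absorbance at OD570–600. Means, n = 2.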

[11] = system: Staphylococcus aureus; experiment: Antibacterial activity against Staphylococcus aureus ATCC 25923 assessed as growth inhibition incubated for 18 hrs by broth dilution method; assay type: functional; settings: ATCC 25923, 18 h; in short: as §2
[12] = Cytotoxicity against human HEK293 cells measured after 20 hrs by resazurin dye based fluorescence assay; assay type: cell-based
In short: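 HEK293 cells, 5,000/well in DMEM with 10% FBS, were exposed to compound for 20 h at 37 °C, 5% CO2. Resazurin (100 μM final) was added for 3 h, then fluorescence read at ex 560/em 590. Signal was normalised to tamoxifen (74 μg/mL, 0%) and untreated growth (100%), and CC50 came from dose-response fitting. Top dose 32 μg/mL. Means, n = 2.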

[13] = Klebsiella pneumoniae, 700603, 18 h

Compound	MIC [1, 13]	MIC [2]	IC50 [3]	MIC [4]	Activity [5]	MIC [6]	hemolysis at 1 h, 50 µM [7]	MIC ([8]; ATCC 25922, 18 h)	MIC ([9]; ATCC 27853, 18 h)	MIC [10]	MIC [11]	CC50 at 20 h [12]	MIC [1]	MIC [8]	MIC [9]
O=C(NCCCNCCCCNCCCNC(=O)C(=O)c1c[nH]c2cc(F)ccc12)C(=O)c1c[nH]c2cc(F)ccc12.O=C(O)C(F)(F)F.O=C(O)C(F)(F)F	> 39.6 µM	> 39.6 µM	69.1 µM	> 200 µM	25 µM	> 39.6 µM	0.3%	> 200 µM	> 200 µM	19.8 µM	100 µM	12.5 µM			
CN[C@@H]1[C@H](O[C@H]2[C@H](O[C@H]3[C@H](O)[C@@H](O)[C@H](N=C(N)N)[C@@H](O)[C@@H]3N=C(N)N)O[C@@H](C)[C@]2(O)C=O)O[C@@H](CO)[C@H](O)[C@H]1O [STREPTOMYCIN]				10.7 µM (≈ 6.22 µg/mL)				21.5 µM (≈ 12.5 µg/mL)	21.5 µM (≈ 12.5 µg/mL)		21.5 µM (≈ 12.5 µg/mL)				
COLISTIN													0.25 µg/mL	2 µM	1 µM
Cc1ccc2[nH]cc(C(=O)C(=O)NCCCNCCCCNCCCNC(=O)C(=O)c3c[nH]c4ccc(C)cc34)c2c1.O=C(O)C(F)(F)F.O=C(O)C(F)(F)F	> 40 µM	> 40 µM	63.8 µM	> 200 µM	6.25 µM	> 40 µM	0.3%	200 µM	100 µM	10 µM	25 µM	> 40 µM			
COc1ccc2c(C(=O)C(=O)NCCCNCCCCNCCCNC(=O)C(=O)c3c[nH]c4cc(OC)ccc34)c[nH]c2c1	> 38.4 µM	> 38.4 µM	54 µM	> 100 µM	50 µM	> 38.4 µM	0%	> 100 µM	> 100 µM	19.2 µM	> 100 µM	> 38.4 µM			
N#Cc1ccc2[nH]cc(C(=O)C(=O)NCCCNCCCCNCCCNC(=O)C(=O)c3c[nH]c4ccc(C#N)cc34)c2c1.O=C(O)C(F)(F)F.O=C(O)C(F)(F)F	> 38.9 µM	> 38.9 µM	37.1 µM	> 200 µM	50 µM	> 38.9 µM	0%	> 200 µM	> 200 µM	38.9 µM	100 µM	> 38.9 µM			
O=C(NCCCNCCCCNCCCNC(=O)C(=O)c1c[nH]c2ccc(Cl)cc12)C(=O)c1c[nH]c2ccc(Cl)cc12.O=C(O)C(F)(F)F.O=C(O)C(F)(F)F	> 38 µM	38 µM	19.8 µM		14.9 µM	> 38 µM	0%	> 200 µM	> 100 µM	> 38 µM	> 200 µM	4.73 µM			
O=C(NCCCNCCCCNCCCNC(=O)C(=O)c1c[nH]c2c(Cl)cccc12)C(=O)c1c[nH]c2c(Cl)cccc12.O=C(O)C(F)(F)F.O=C(O)C(F)(F)F	> 38.1 µM	> 38.1 µM	7.47 µM		25 µM	> 38.1 µM	1.1%	200 µM	200 µM	19.1 µM	50 µM	31.6 µM			
O=C(NCCCNCCCCNCCCNC(=O)C(=O)c1c[nH]c2ccc(F)cc12)C(=O)c1c[nH]c2ccc(F)cc12.O=C(O)C(F)(F)F.O=C(O)C(F)(F)F	> 39.6 µM	> 39.6 µM	71.1 µM	50 µM	12.5 µM	> 39.6 µM	0%	200 µM	200 µM	9.9 µM	25 µM	> 39.6 µM			
COc1cc([C@@H]2c3cc4c(cc3[C@H](O)[C@H]3COC(=O)[C@H]23)OCO4)cc(OC)c1OC [PODOFILOX]			0.018 µM												
OC(Cn1cncn1)(Cn1cncn1)c1ccc(F)cc1F [FLUCONAZOLE]		0.125 µg/mL								8 µg/mL					
O=C(NCCCNCCCCNCCCNC(=O)C(=O)c1c[nH]c2cccc(F)c12)C(=O)c1c[nH]c2cccc(F)c12	> 55.1 µM	> 55.1 µM	167 µM	35 µM (≈ 20.3 µg/mL)	35 µM	> 55.1 µM	0.3%	100 µM (≈ 58.1 µg/mL)	140 µM (≈ 81.3 µg/mL)	> 55.1 µM	> 70 µM	> 55 µM			
N#Cc1ccc2c(C(=O)C(=O)NCCCNCCCCNCCCNC(=O)C(=O)c3c[nH]c4cc(C#N)ccc34)c[nH]c2c1.O=C(O)C(F)(F)F.O=C(O)C(F)(F)F	> 38.9 µM	> 38.9 µM	46.9 µM	25 µM	50 µM	> 38.9 µM	0%	200 µM	> 200 µM	38.9 µM	100 µM	> 38.9 µM			
O=C(NCCCNCCCCNCCCNC(=O)C(=O)c1c[nH]c2cc(Cl)ccc12)C(=O)c1c[nH]c2cc(Cl)ccc12.O=C(O)C(F)(F)F.O=C(O)C(F)(F)F	38.1 µM	38.1 µM	33.2 µM	3.12 µM	6.25 µM	38.1 µM	11.6%	50 µM	100 µM	4.8 µM	6.25 µM	19.1 µM			

Source: ChEMBL document CHEMBL4311975, “Exploration of the antibiotic potentiating activity of indolglyoxylpolyamines” (Eur J Med Chem, 2019)
